KCC2 mod = modulates chloride dependent transport by human KCC2; KCC2 cells, thallium flux FluoZin-2 fluorescence; actives 2.2% (n = 190,000); Q9H2X9; AID 1456; B-score of Tl+ flux slope (higher = more flux/activation; lower = inhibition) at 10 µM;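 active means thallium flux slope and its plate-corrected score both differing from the plate sample mean at a set confidence after two filtering rounds, in either direction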;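 further: slope of fluorescence scaled to starting intensity during 10 to 20 s after thallium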
HSV replic up = HSV replication enhancement; HSV replication augmentation in cells, fold increase; maximum fold increase; actives 0.005% (n = 220,000); AID 1956; in the data active means maximum fold increase above about 1.5; inconclusive means no clear call, values can overlap the other calls; tested in PC3 cells
STAT1 act-1 = STAT1 signaling activation; NIH 3T3 STAT1-luciferase reporter, IFN-gamma, luminescence; 100% = IFN-gamma alone, no compound; activation (% of control), % at 5.5 µM; actives 2.6% (n = 200,000);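 active means activation above the screen-wide mean activation plus 3 SD, cut at about 130% in these data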
STAT1 inh = reduces IFN-gamma driven STAT1 reporter signal; NIH 3T3 STAT1-luciferase reporter, luminescence; inhibition, % at 5.5 µM; actives 0.35% (n = 200,000);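 active means inhibition above a set limit, the mean inhibition across all tested compounds plus 3 SD, cut at about 34% in these data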
STAT3 inh = inhibitors of IL-6 induced STAT3 signaling; actives 0.89% (n = 190,000); inhibition, % at 5.5 µM; U3A cells, IL-6 STAT3-luciferase reporter, luminescence; host cell line lacks STAT1;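 active means inhibition above the mean inhibition across all screened compounds plus 3 SD, cut at about 44% in these data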
STAT3 act-1 = increases IL-6 driven STAT3 reporter signal; actives 0.91% (n = 190,000); activation (% of control), % at 5.6 µM; U3A cells, IL-6 STAT3-luciferase reporter, luminescence; 100% = signal with IL-6 EC80 alone;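 active means activation above the screen-wide mean of compound activation plus 3 SD, cut at about 130% in these data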
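Material: STAT3-luciferase reporter U3A cells. Controls: IL-6-treated wells, 100% activation. Read-out: % activation versus median of IL-6-stimulated wells. Probe or stimulus: IL-6 stimulus at 33 ng/mL final. Timing: compound 1 h, then IL-6 6 h at 37 °C. Signal: reporter luminescence signal.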
STAT3 act-2 = confirmation of STAT3 signaling activators | shares compounds with STAT3 act-1 | U3A STAT3-luciferase reporter, IL-6 potentiation, luminescence; U3A cells lack STAT1; 100 means same as IL-6 alone | potentiation (% of control), % at 5.7 µM | actives 64% (n = 1,200) | AID 1267;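 active means percent activation of the STAT3 luciferase reporter above a set limit taken from the earlier primary screen, cut at about 130% in these data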
NFkB act STAT3ct = activates NF-kappaB, counter-screen to STAT3 activators; shares compounds with STAT3 act-1; human cells, NF-kappaB reporter activation; activation (% of control), % at 5.7 µM; actives 11% (n = 1,200); AID 1309; in the data active means activation above about 120%;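 further: reporter induced by TNF-alpha stimulation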
STAT1 act-2 = activates STAT1, counter-screen to STAT3 activators. activation (% of control), % at 5.7 µM. actives 13% (n = 1,200). NIH 3T3 STAT1-luciferase reporter, IFN-gamma, luminescence. AID 1318. shares compounds with STAT3 act-1;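 active means activation above the solvent-only control well mean plus 3 SD, set per screening run, cut at about 120% in these data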
Each line names hits and unclear results; the compound was inactive in the other large screens (follow-up assays come after a bar, where shown). In the library only some 5.5% were active in any assay of this set; here they are far more common.

Cc1nc2cc(-c3ccc(Cl)cc3)nn2c(NCCN(C)C)c1C	STAT3 act-1 151 | STAT3 act-2 183 | NFkB act STAT3ct inactive | STAT1 act-2 120
COc1ccccc1-c1nc2ccccc2nc1-c1ccccc1OC	none
CC1=NOC(=O)/C1=C\c1ccc(-c2cccc(Cl)c2)o1	STAT3 act-1 137 | STAT3 act-2 inactive | NFkB act STAT3ct inactive | STAT1 act-2 inactive
Cc1ccc(C(=O)Nc2ccc3cn[nH]c3c2)cc1S(=O)(=O)N1CCCCC1	STAT3 act-1 143.2 (no result: KCC2 mod) | STAT3 act-2 139.5 | NFkB act STAT3ct inactive | STAT1 act-2 141.7
c1ccc(CCn2c3ccccc3c3nnc(SCc4ccc5nonc5c4)nc32)cc1	none
Cc1ccsc1/C=C/c1ccc2cccc(O)c2n1	STAT3 act-1 154.3 | STAT3 act-2 175.6 | NFkB act STAT3ct inactive | STAT1 act-2 inactive
CC(C)Cc1cc(C(=O)Nc2cc(Cl)ccc2Cl)no1	STAT3 act-1 138 (no result: HSV replic up) | STAT3 act-2 137 | NFkB act STAT3ct inactive | STAT1 act-2 inactive
Oc1ccc(Cl)cc1/C=C/c1ccc2cccc(O)c2n1	STAT3 act-1 166.5 | STAT3 act-2 155.6 | NFkB act STAT3ct inactive | STAT1 act-2 inactive
O=C(NC(=S)N1CCCc2ccccc21)c1ccccc1	STAT3 act-1 167 (no result: KCC2 mod) | STAT3 act-2 149 | NFkB act STAT3ct inactive | STAT1 act-2 inactive
COc1cccc(C(=O)OCC(=O)c2c[nH]c3ccccc23)c1O	STAT3 act-1 143.6 | STAT3 act-2 138.4 | NFkB act STAT3ct inactive | STAT1 act-2 inactive
N#C/C(=C/c1ccncc1)c1nc2ccccc2s1	HSV replic up inconclusive
Cc1nc2c(-c3ccc(Cl)cc3)cnn2c2c1CCC2	STAT3 act-1 142 | STAT3 act-2 151 | NFkB act STAT3ct inactive | STAT1 act-2 inactive
Cc1nc(COC(=O)c2cc(O)c3ccccc3c2O)cs1	STAT3 act-1 140.4 | STAT3 act-2 inactive | NFkB act STAT3ct inactive | STAT1 act-2 inactive
O=C(Cc1cccs1)N/N=C\c1ccc(O)cc1	STAT3 act-1 142.3 | STAT3 act-2 inactive | NFkB act STAT3ct 122.6 | STAT1 act-2 150.7
CC(=O)c1cccc(NC(=O)c2ccc(C(=O)Nc3cccc(C(C)=O)c3)nc2)c1	none
Cc1ccccc1C1c2[nH]c3ccccc3c2CCN1CCCn1cccn1 (stereo unspecified)	STAT3 act-1 151.6 (no result: KCC2 mod) | STAT3 act-2 148.0 | NFkB act STAT3ct inactive | STAT1 act-2 inactive
O=C(CCCSc1nc2ccccc2s1)NCc1ccco1	STAT3 act-1 149.6 | STAT3 act-2 135.8 | NFkB act STAT3ct inactive | STAT1 act-2 inactive
COc1ccc(-c2nc(-c3cccs3)c(-c3cccs3)[nH]2)cc1OC	none
COc1ccc(N=Cc2sc3ccccc3c2Cl)cc1	STAT3 act-1 137 | STAT3 act-2 inactive | NFkB act STAT3ct inactive | STAT1 act-2 132
Cc1ccc(NC(=S)Nc2cccc3cnccc23)cc1	STAT3 act-1 136.6 | STAT3 act-2 142.6 | NFkB act STAT3ct inactive | STAT1 act-2 inactive
O=C(CSc1nnnn1-c1ccccc1)N1CCc2ccccc21	none
CCCc1cc(C(=O)NNC(=S)NC(C)c2ccccc2)cs1 (stereo unspecified)	none
COc1cc(OC)c(-c2nc3ccccc3s2)cc1OC	STAT3 act-1 148.5 | STAT3 act-2 153.7 | NFkB act STAT3ct inactive | STAT1 act-2 inactive
Cc1cccc(NC(=O)c2sc(Cl)nc2-c2ccccc2)c1	none
S=C(NC1CC1)NC1CCCc2ccccc21 (stereo unspecified)	none
O=C(OCC(=O)N1CCc2ccccc21)c1nc(Cl)ccc1Cl	none
Clc1ccc(-c2nc(-c3cc4cc(Cl)ccc4o3)cs2)cc1	none (no result: STAT1 act-1, STAT1 inh, STAT3 inh, STAT3 act-1)
O=C(CCl)N=c1sccn1Cc1ccccc1Cl	none (no result: STAT1 act-1, STAT1 inh, STAT3 inh, STAT3 act-1)
CN1CCc2c(sc3ncn4nc(-c5ccccc5O)nc4c23)C1	STAT3 act-1 182 (no result: KCC2 mod, HSV replic up) | STAT3 act-2 164 | NFkB act STAT3ct inactive | STAT1 act-2 inactive
CCN(CC)C(=O)CSC1=Nc2ccccc2C2=NC(Cc3c[nH]c4ccccc34)C(=O)N12 (stereo unspecified)	STAT3 act-1 137 | STAT3 act-2 135 | NFkB act STAT3ct inactive | STAT1 act-2 inactive
CC(=O)Nc1cccc(NC(C)=C(C#N)C#N)c1	none
Cc1ccc(S(=O)(=O)N=S(CCO)CCO)cc1	none
Cc1ccc(-n2nc(C)c3c(-c4cccs4)c(C#N)c(N)nc32)cc1	STAT3 act-1 144 | STAT3 act-2 inactive | NFkB act STAT3ct inactive | STAT1 act-2 inactive
COc1cc(/C=N/Nc2snc(SC)c2C#N)ccc1O	STAT3 act-1 148 | STAT3 act-2 136 | NFkB act STAT3ct inactive | STAT1 act-2 inactive
Cc1[nH]n(-c2ccccc2)c(=O)c1N=Nc1ccccc1	STAT3 act-1 148.2 | STAT3 act-2 175.8 | NFkB act STAT3ct 129.7 | STAT1 act-2 174.1
CS(=O)(=O)N(Cc1ccccc1Cl)c1ccc(C(=O)NCc2ccccn2)cc1	none
COC(=O)c1c(NC(=O)CN2CCN(C(=O)c3ccco3)CC2)c2cc(C)ccc2n1C	STAT3 act-1 138.5 | STAT3 act-2 141.1 | NFkB act STAT3ct inactive | STAT1 act-2 inactive
CCc1cccc(NC(=S)N(CCCN2CCOCC2)C(C)c2cc3cccc(OC)c3o2)c1 (stereo unspecified)	none
CCC(=O)c1ccc(OCC(O)Cn2nnc3ccccc32)cc1 (stereo unspecified)	none
N#C/C(=C(/O)CSc1ncn[nH]1)c1nc2ccccc2[nH]1	STAT3 act-1 143 | STAT3 act-2 152 | NFkB act STAT3ct inactive | STAT1 act-2 inactive
CC1=C([N+](=O)[O-])C(c2cccc(Br)c2)C2=C(N1)c1ccccc1C2=O (stereo unspecified)	STAT3 act-1 175 | STAT3 act-2 149 | NFkB act STAT3ct 149 | STAT1 act-2 inactive
CCCOc1ccc([N+](=O)[O-])c(N)c1	none
O=C(Nc1ccccc1)Nc1cccc2cccnc12	STAT3 act-1 150 | STAT3 act-2 147 | NFkB act STAT3ct 136 | STAT1 act-2 152
Cc1cnc(C(=O)Nc2ccc3c(c2)CCC3)cn1	none
On1cnnc1-c1ccccc1	none (no result: KCC2 mod)
C[C@H](NC(=O)c1nc[nH]c1C(=O)N[C@@H](Cc1ccccc1)C(=O)OC(C)(C)C)C(=O)OC(C)(C)C	none (no result: STAT1 act-1, STAT1 inh, STAT3 inh, STAT3 act-1)

From PubChem BioAssay
